Holding throughout (format): functional
In experiment [1] the test system is Pseudomonas aeruginosa. The experiment in a line: Bactericidal activity against Pseudomonas aeruginosa PAO1 ATCC 15692 at 10 to 50 ug/ml measured after 1 hrs by serial dilution method relative to control.
The subject of experiment [2] is Staphylococcus aureus. The experiment in a line: Bactericidal activity against Staphylococcus aureus ATCC 25923 at 200 ug/ml measured after 6 hrs by serial dilution method relative to control.
Experiment [3] concerns Staphylococcus aureus. The experiment in a line: Antibacterial activity against methicillin-resistant Staphylococcus aureus ATCC 43300 assessed as colony forming units at 200 ug/ml measured after 6 hrs by serial dilution method (reference value: 64.33 +/- 3.51 10^6CFU). The procedure, abridged:
(§1)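 Bacteria were exposed to test compound over a range of µg/ml concentrations. Viable bacteria were counted by colony forming unit (CFU) assay at set time points (6 h and 24 h for M. smegmatis and S. aureus strains), and untreated bacteria served as the control. Percentage of population killed was calculated relative to the untreated control. Values are means ± S.D of three independent trials.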

The subject of experiment [4] is Staphylococcus aureus. The experiment is described as follows: Antibacterial activity against Staphylococcus aureus ATCC 25923 assessed as colony forming units at 1 ug/ml measured after 24 hrs by serial dilution method (reference value: 77.66 +/- 5.13 10^6CFU).
The subject of experiment [5] is Pseudomonas aeruginosa. The experiment is described as follows: Bactericidal activity against Pseudomonas aeruginosa PAO1 ATCC 15692 at 50 to 100 ug/ml measured after 3 hrs by serial dilution method relative to control.
The subject of experiment [6] is Staphylococcus aureus. The experiment in a line: Bactericidal activity against Staphylococcus aureus ATCC 25923 at 1 to 10 ug/ml measured after 6 hrs by serial dilution method relative to control.
In experiment [7] the test system is Staphylococcus aureus. The experiment in a line: Antibacterial activity against methicillin-resistant Staphylococcus aureus ATCC 43300 assessed as colony forming units at 10 ug/ml measured after 6 hrs by serial dilution method (reference value: 64.33 +/- 3.51 10^6CFU). The procedure, abridged:
as §1

Experiment [8] relates to Staphylococcus aureus. The experiment is described as follows: Antibacterial activity against Staphylococcus aureus ATCC 25923 assessed as colony forming units at 500 ug/ml measured after 6 hrs by serial dilution method (reference value: 65.66 +/- 3.51 10^6CFU). The procedure, abridged: as §1
Experiment [9] in a line: Antioxidant activity assessed as DPPH free radical scavenging activity measured after 30 mins by spectrophotometry. The procedure, abridged:
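DPPH radical scavenging in ethanolic solution with a final DPPH concentration of 100 µM. Absorbance read at 517 nm. Percent inhibition = (A control − A test)/A control, where the control is DPPH without sample. The inhibition-versus-concentration plot gives EC50, the concentration giving a 50% drop in absorbance. Mean ± S.D. of three independent trials.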

Experiment [10] has as its system Pseudomonas aeruginosa. The experiment is described as follows: Antibacterial activity against Pseudomonas aeruginosa PAO1 ATCC 15692 assessed as colony forming units at 500 ug/ml measured after 1 hr by serial dilution method (reference value: 85.33 +/- 4.04 10^8CFU).
The subject of experiment [11] is Staphylococcus aureus. The experiment is described as follows: Bactericidal activity against Staphylococcus aureus ATCC 25923 at 100 ug/ml measured after 6 hrs by serial dilution method relative to control.
Experiment [12] deals with Pseudomonas aeruginosa. The experiment is described as follows: Bactericidal activity against Pseudomonas aeruginosa PAO1 ATCC 15692 at 50 ug/ml measured after 3 hrs by serial dilution method relative to control.
Experiment [13] deals with Pseudomonas aeruginosa. The experiment is described as follows: Bactericidal activity against Pseudomonas aeruginosa PAO1 ATCC 15692 at 50 ug/ml measured after 1 hr by serial dilution method relative to control.
The subject of experiment [14] is Staphylococcus aureus. The experiment is described as follows: Bactericidal activity against Staphylococcus aureus ATCC 25923 at 100 ug/ml measured after 24 hrs by serial dilution method relative to control.

SMILES strings stand for the structures.

For orientation: EC50 means the midpoint of the concentration-response curve. In the case of `Cc1ccc(O)c(NC(=O)/C=C/c2ccc(O)c(O)c2)c1`, the Activity in the experiment on Pseudomonas aeruginosa [1] is recorded as 50%; in the experiment on Staphylococcus aureus [2], 93.8%; in the experiment with Staphylococcus aureus [3], 6.66 ×10⁶ CFU; with Staphylococcus aureus [4], 75.66 ×10⁶ CFU; in the experiment with Pseudomonas aeruginosa [5], 50%; with Staphylococcus aureus [6], 60.9%. Further, the Activity in the experiment on Staphylococcus aureus [7] came to 44.66 ×10⁶ CFU; with Staphylococcus aureus [8], 0 ×10⁶ CFU; in the experiment on Pseudomonas aeruginosa [10], 0 ×10⁸ CFU. Moreover, the EC50 in experiment [9] worked out at 6.57 µM.
`O=C(/C=C/c1ccc(O)c(O)c1)Nc1ccccc1Nc1ccccc1`: the Activity was found to be 92.3% in the experiment on Staphylococcus aureus [11]; 68.33 ×10⁶ CFU with Staphylococcus aureus [4]; 62.1% with Pseudomonas aeruginosa [12]; 48 ×10⁶ CFU in the experiment on Staphylococcus aureus [7]; 0 ×10⁶ CFU in the experiment with Staphylococcus aureus [8]; 58.9% in the experiment on Pseudomonas aeruginosa [13]. Further, the Activity came to 84.9% in the experiment on Staphylococcus aureus [14] and 0 ×10⁸ CFU with Pseudomonas aeruginosa [10]. Further, in [9], the EC50 turned out to be 14.7 µM.

Values taken from ChEMBL document CHEMBL3868627, “Radical scavenging and antibacterial activity of caffemides against gram positive, gram negative and clinical drug resistance bacteria” (Bioorg Med Chem Lett, 2016).
